# From PubChem BioAssay
# Rows were chosen to be rich in hits. Some 2.5% of all compounds tested hit in one or more screens of this group.
# MC4R barr agon – human MC4R agonism via beta-arrestin. P32245. U2OS MC4R beta-arrestin complementation, luminescence; percent of melanotan II response, DMSO zero. activation, % at 8.9 µM. 360,000 tested, 0.98% active. AID 540308;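 active = activation above a per-plate cutoff, the mean activation of sample wells on that plate plus 3 SD, cut at about 8% in these data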
# NTR1 ag – activates human neurotensin receptor 1; P30989; NTR1-U2OS beta-arrestin-GFP spot imaging, agonist mode; activation, % at 20 µM; 330,000 tested, 0.17% active; AID 493036;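 active = activation at or above 40% of the spot to cytoplasm intensity ratio, with at least 20 cells analyzed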;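 note: 0% = DMSO without peptide and 100% = 100 nM NTR1 peptide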
# Target sequence (P30989 whole entry, looked up): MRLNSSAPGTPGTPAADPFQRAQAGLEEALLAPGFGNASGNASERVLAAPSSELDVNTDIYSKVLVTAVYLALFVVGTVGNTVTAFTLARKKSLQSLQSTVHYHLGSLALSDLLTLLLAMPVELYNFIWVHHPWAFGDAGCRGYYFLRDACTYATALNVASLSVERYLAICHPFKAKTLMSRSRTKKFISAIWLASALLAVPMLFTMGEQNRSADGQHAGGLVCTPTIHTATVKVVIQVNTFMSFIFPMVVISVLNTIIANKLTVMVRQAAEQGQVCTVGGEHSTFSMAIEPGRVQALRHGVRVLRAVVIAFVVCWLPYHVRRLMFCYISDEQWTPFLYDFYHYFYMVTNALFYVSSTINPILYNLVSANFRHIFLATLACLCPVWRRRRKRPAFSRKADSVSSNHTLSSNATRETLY
# PG9 Ab binder – binds the HIV-1 gp120 antibody PG9; AID 624416; inhibition, % at 6.7 µM; TR-FRET gp120-PG9 antibody binding; 360,000 tested, 0.43% active; in the data active = inhibition above about 8.5%
# MC4R antag cAMP – blocks human MC4R cAMP signaling | MC4R-expressing cells, MTII-stimulated cAMP, LANCE TR-FRET | inhibition, % at 6.5 µM | 360,000 tested, 0.48% active | AID 540295;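 active = inhibition above its plate's cutoff, the mean of tested wells on that plate plus 3 SD, cut at about 29% in these data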;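 note: 0% = Melanotan II alone and 100% = Melanotan II plus saturating MCL0020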
#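 Test system: U2OS cells stably expressing human melanocortin 4 receptor (MC4R); also added: Melanotan II challenge; compound: 6.5 µM single dose; timing: 30-min compound preincubation, 1-h Melanotan II challenge, 1-h detection, room temperature; signal: Eu-cAMP/anti-cAMP TR-FRET, emission 671 nm; repeats: one well per compound, no replicates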
# Rev-erbA mod – Rev-erb alpha (human) modulation. P20393. Rev-erbα–FITC-DNA binding, fluorescence polarization, 90 min. activity, % at 10 µM. 370,000 tested, 0.79% active;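 active = activity above about 14%, limit read from the data; passing the limit was not always enough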;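 note: 0% = DMSO wells with 35 nM protein and 100% = DMSO wells with 750 nM protein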
# cAMP nonselect – nonselective cAMP signaling inhibitor, MC4R antagonist counter-screen; shares compounds with MC4R antag cAMP; AID 602193; parental U2OS, forskolin cAMP, LANCE TR-FRET; inhibition, % at 6.5 µM; 1,600 tested, 26% active;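 active = mean inhibition over triplicates above the low-control well mean plus 3 SD, set per campaign, cut at about 13% in these data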;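 note: signal is single emission at 671 nm which falls as cellular cAMP rises; 0% = forskolin-stimulated wells and 100% = buffer without forskolin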
# MC4R antag conf – human MC4R cAMP antagonism confirmation; shares compounds with MC4R antag cAMP; MC4R-expressing cells, MTII-stimulated cAMP, TR-FRET; 1,600 tested, 27% active; inhibition, % at 6.5 µM; AID 602195; in the data active = inhibition above about 29%;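 note: 0% = agonist stimulated wells alone and 100% = agonist stimulated wells plus saturating reference antagonist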
# Starred values were filed as active, the others as inactive; / = no result given.
SMILES,MC4R barr agon,NTR1 ag,PG9 Ab binder,MC4R antag cAMP,Rev-erbA mod,cAMP nonselect,MC4R antag conf
Cc1cccc(C)c1OCCOC(=O)c1n[nH]c2ccccc12,1.1,13.9,2.2,-14.8,7.8,/,/
Cc1ccc(-c2nnc(Nc3ccc4c(c3)OCO4)c3ccccc23)cc1S(N)(=O)=O,1.6,4.7,-2.0,32.5*,3.8,6.0,14.7
O=C(CCCCCNc1nc(=S)[nH]c2ccccc12)NCCc1c[nH]c2ccccc12,-1.8,4.2,-1.9,25.0,-1.5,/,/
COc1ccccc1NC(=S)N1CCC(NC(=O)NC23CC4CC(CC(C4)C2)C3)CC1,-0.1,-0.2,0.1,34.3*,-2.7,0.0,-11.7
CN1CC(O)([C@H](Cc2ccccc2)NC(=O)OC(C)(C)C)OCC1C(=O)NCc1cccc2ccccc12 (stereo partly specified),/,/,/,/,8.2,/,/
CCCn1c(=O)[nH]c(=O)c2c1nc(-c1ccc(C#N)cc1)n2CCOC,-1.4,-1.1,1.1,-0.6,-4.7,/,/
O=C(CSc1nc2ccccc2n1CCc1ccccc1)N1CCOCC1,-1.1,1.6,0.2,32.6*,-1.0,0.1,10.0
CCN=C1SC(CC(N)=O)C(=O)N1CC (stereo unspecified),1.9,3.2,0.6,32.4*,-5.4,3.9,3.8
CNc1nc(N)c([N+](=O)[O-])c(Nc2cccc(Br)c2)n1,/,/,/,/,-2.0,/,/
COC(=O)C1=C(C(=O)OC)SC2(S1)C(C(=O)OC)=C(C(=O)OC)SC1=C2c2cc(C)cc(C)c2NC1(C)C,-1.6,0.5,-1.0,53.5*,2.2,15.0*,39.9*
Oc1ccc(/C=N/N2CCN(C3c4ccccc4-c4ccccc43)CC2)cc1,6.3,37.5,-1.6,12.6,-6.5,/,/
Cc1ccc([C@H]2C(C#N)=C(N)Oc3cc(C)oc(=O)c32)o1,0.2,3.8,1.2,30.4*,2.9,-1.8,-8.0
CC(=O)C1(C(=O)N2CCOCC2)CC(c2ccccc2C(F)(F)F)=NO1 (stereo unspecified),/,/,/,/,4.1,/,/
COc1ccc(-c2cccc3[nH]c4c(c23)CCN2C(=O)[C@H]3[C@H](C)ON(C)[C@H]3C[C@@H]42)cc1,/,/,-0.6,/,0.2,/,/
Cc1cc(Br)ccc1NC(=O)CNC(=O)Cn1ncc(Cl)c(Cl)c1=O,-2.5,-1.3,0.1,47.4*,-3.5,28.6*,52.7*
COc1ccc(-c2cnc3nc[nH]c(=O)c3n2)cc1,1.5,0.4,-0.4,29.0*,-4.1,-1.7,-1.7
O=C(CNS(=O)(=O)c1ccc(Br)s1)N1CCN(c2ccccn2)CC1,/,/,/,/,-3.3,/,/
CCSC1=C(C#N)C(CC(C)C)C2=C(CCCC2=O)N1 (stereo unspecified),-2.1,-0.2,-0.7,34.1*,-5.1,0.5,14.4
Cc1ccc(S(=O)(=O)N(C)C)cc1NC(=O)Cn1c(CN2CCOCC2)nc2ccccc2c1=O,-3.3,0.6,1.0,35.5*,2.9,-0.2,6.0
COc1ccc(-c2cc(NC=O)c3ncc(-c4cccc(OC)c4)n3c2)cc1,3.2,/,0.1,-5.8,0.2,/,/
Nc1ccn([C@@H]2O[C@H](C(=O)N3CCN(CCO)CC3)[C@@H](O)[C@H]2O)c(=O)n1,/,/,-3.3,/,-5.0,/,/
COc1ccc(NC(=O)/C(Cl)=C(/Cl)S(=O)(=O)Cc2ccc(C)cc2)cn1,-3.6,/,/,40.4*,/,37.7*,37.0*
NNC(=O)CNC(=O)CNS(=O)(=O)c1ccccc1,-3.8,1.6,-0.5,29.1*,-2.2,-2.0,-7.3
O=C(NCCN1CCN(c2cccc(Cl)c2)CC1)Nc1ccccc1,0.7,-1.1,-0.1,13.5,-5.1,/,/
Cc1ccc2nc(N3C(=O)C(O)=C(C(=O)c4ccc(C)o4)C3c3cccc(O)c3)sc2c1 (stereo unspecified),0.3,1.4,-0.1,31.4*,-4.9,1.8,13.3
O=C(CCn1nnc(-c2cccs2)n1)N1CCOCC1,/,/,/,/,-4.4,/,/
CN(C)CCNC(=O)c1cccc(-c2cnc3c(NC=O)cc(-c4ccc(F)cc4)cn23)c1,-1.0,/,-0.9,-12.1,-0.1,/,/
FC(F)(F)c1cnc(Oc2cccc3ccccc23)c(Cl)c1,1.7,-0.5,3.2,29.4*,0.1,-2.0,-5.8
